Laboratory results published in ChEMBL document CHEMBL4359881, “Novel antiacanthamoebic compounds belonging to quinazolinones” (Eur J Med Chem, 2019).
Calls of active or inactive are those of the source. No cut-off for these calls is given here.

Columns and labels:
Acanthamoeba castellanii [1] = assay: Antiamoebic activity against Acanthamoeba castellanii T4 genotype ATCC 50492 trophozites assessed as reduction in viable cells at 50 ug/ml incubated for 24 hrs by trypan blue staining based hemocytometric method relative to control; type: functional; settings: T4 genotype ATCC 50492, 24 h
Procedure, shortened: (§1)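 Trophozoites from PYG cultures at 30 °C were detached on ice and resuspended in PBS. They were exposed at 5×10^5 per well in RPMI-1640 at 30 °C for 24 h, stained with 0.1% Trypan blue for 5 min, and unstained cells were counted by hemocytometer. Untreated cells were the negative control and chlorhexidine the positive control. Significance was tested against methanol solvent. Duplicates; mean ± SE.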

Acanthamoeba castellanii [2] = assay: Inhibition of Acanthamoeba castellanii T4 genotype ATCC 50492 excystation at 100 ug/ml incubated with pre-formed cysts for 72 hrs by hemocytometric method; type: functional, organism-based
Procedure, shortened: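 Cysts were formed by plating 1×10^6 trophozoites on 1.5% non-nutrient agar at 30 °C for up to 2 weeks, then scraped into PBS. 1×10^5 cysts were incubated with compound in PYG at 30 °C for 72 h, and emerging trophozoites were counted by hemocytometer. Duplicates; mean ± SE; two-tailed two-sample t-test.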

Acanthamoeba castellanii [3] = assay: (§2) Antiamoebic activity against Acanthamoeba castellanii T4 genotype ATCC 50492 infected in human HaCaT cells assessed as reduction in amoeba-induced host cell cytopathogenicity at 100 ug/ml preincubated with amoeba for 2 hrs followed by incubation of suspension with host cell for 24 hrs by LDH release assay; type: functional, organism-based
Procedure, shortened: (§3)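 Amoebae were pretreated with compound for 2 h at 30 °C, pelleted at 3000g for 5 min, and resuspended in fresh RPMI-1640 to remove compound. They were then added to HaCaT monolayers for 24 h at 37 °C in 5% CO2. Supernatant LDH was read at 492 nm. % cytotoxicity was calculated against untreated and 0.1% Triton X-100 lysed cells. Duplicates; mean ± SE.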

HaCaT [4] = assay: Cytotoxicity against human HaCaT cells at 100 ug/ml incubated for 24 hrs by LDH release assay; type: cell-based
Procedure, shortened: (§4)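 HaCaT keratinocytes were grown in RPMI-1640 with 10% FBS and Nu-serum and seeded to a monolayer over 24 h. Compound was applied for 24 h at 37 °C in 5% CO2, and LDH in the supernatant was measured. Medium alone gave the baseline and 0.1% Triton X-100 gave total lysis. Duplicates; mean ± SE.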

Acanthamoeba castellanii [5] = assay: Antiamoebic activity against Acanthamoeba castellanii T4 genotype ATCC 50492 trophozites assessed as reduction in viable cells at 100 ug/ml incubated for 24 hrs by trypan blue staining based hemocytometric method relative to control; type: functional; settings: T4 genotype ATCC 50492, 24 h; procedure, shortened: as §1
Acanthamoeba castellanii [6] = assay: as §2, with “assay relative to control” for “assay”; type: functional; settings: T4 genotype ATCC 50492, HaCaT; procedure, shortened: as §3
HaCaT [7] = assay: Cytotoxicity against human HaCaT cells at 100 ug/ml incubated for 24 hrs by LDH release assay relative to control; type: cell-based; procedure, shortened: as §4
Acanthamoeba castellanii [8] = assay: Inhibition of Acanthamoeba castellanii T4 genotype ATCC 50492 trophozites encystation at 100 ug/ml incubated for 72 hrs by hemocytometric method; type: functional, organism-based
Procedure, shortened: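 5×10^5 trophozoites in PBS were pretreated with compound for 15 min at room temperature. They were then transferred into encystation medium (50 mM MgCl2, 10% glucose) at 30 °C for 72 h. Trophozoites were lysed with 0.25% SDS for 10 min, and SDS-resistant cysts were counted by hemocytometer. Duplicates; mean ± SE; two-tailed t-test.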

Acanthamoeba castellanii [9] = assay: Antiamoebic activity against Acanthamoeba castellanii T4 genotype ATCC 50492 trophozites assessed as reduction in viable cells at 100 ug/ml incubated for 24 hrs by trypan blue staining based hemocytometric method; type: functional, organism-based; procedure, shortened: as §1
Acanthamoeba castellanii [10] = assay: Antiamoebic activity against Acanthamoeba castellanii T4 genotype ATCC 50492 assessed as increase in pore formation at 100 ug/ml incubated for 2 hrs by FE-SEM analysis; type: functional, organism-based
Procedure, shortened: (§5)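 Trophozoites were treated with compound, then fixed on glass coverslips in 2.5% glutaraldehyde in PBS at 4 °C for 2 h. Samples were dehydrated through 50–100% ethanol, air-dried and sputter-coated with platinum. Surface morphology was imaged by FESEM at several scales, with untreated amoebae for comparison.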

Acanthamoeba castellanii [11] = assay: Antiamoebic activity against Acanthamoeba castellanii T4 genotype ATCC 50492 assessed as increase in surface disintegration at 100 ug/ml incubated for 2 hrs by FE-SEM analysis; type: functional, organism-based; procedure, shortened: as §5

| Compound | inhibition at 50 µg/mL (Acanthamoeba castellanii [1]) | inhibition (Acanthamoeba castellanii [2]) | inhibition (Acanthamoeba castellanii [3]) | Activity (HaCaT [4]) | inhibition at 100 µg/mL (Acanthamoeba castellanii [5]) | inhibition at 100 µg/mL (Acanthamoeba castellanii [6]) | Activity (HaCaT [7]) | inhibition (Acanthamoeba castellanii [8]) | inhibition (Acanthamoeba castellanii [9]) | Activity (Acanthamoeba castellanii [10]) | Activity (Acanthamoeba castellanii [11]) |
| --- | --- | --- | --- | --- | --- | --- | --- | --- | --- | --- | --- |
| COc1ccc(-n2cnc3c(C)cccc3c2=O)cc1 | > 50% | Active | Active | Non-Toxic | > 50% |  |  |  |  |  |  |
| COc1ccc(OC)c(-n2cnc3c(C)cccc3c2=O)c1 | > 50% | Active | Active | Non-Toxic | > 50% |  |  |  |  |  |  |
| Cc1cccc2c(=O)n(-c3cccc(F)c3)cnc12 | > 50% | Active | Active | Non-Toxic | > 80% |  |  |  |  |  |  |
| Cc1cccc2c(=O)n(-c3ccccc3I)cnc12 | > 60% | Active |  |  | > 80% | 100% | 8% | Active |  |  |  |
| Cc1cccc2c(=O)n(-c3ccc(Cl)cc3)cnc12 | > 50% | Active | Active | Non-Toxic | > 50% |  |  |  |  |  |  |
| Cc1cccc2c(=O)n(-c3ccc(Br)cc3)cnc12 | > 50% | Active | Active | Non-Toxic | > 50% |  |  |  |  |  |  |
| Cc1ccccc1-n1cnc2c(C)cccc2c1=O | > 50% | Active |  | Non-Toxic | > 50% | 100% |  | Active |  |  |  |
| Cc1cc(C)cc(-n2cnc3c(C)cccc3c2=O)c1 |  | Active | Active | Non-Toxic |  |  |  |  | inactive |  |  |
| Cc1cccc2c(=O)n(-c3ccc(F)cc3F)cnc12 | > 50% | Active | Active | Non-Toxic | > 50% |  |  | Active |  |  |  |
| CSc1cccc(-n2cnc3c(C)cccc3c2=O)c1 | > 50% | Active | Active | Non-Toxic | > 50% |  |  |  |  |  |  |
| Cc1cccc2c(=O)n(-c3ccc(I)cc3)cnc12 | > 60% | Active |  | Non-Toxic | > 50% | 100% |  |  |  |  |  |
| Cc1cccc2c(=O)n(-c3cccc(Br)c3)cnc12 | > 50% | Active | Active |  | > 50% |  | 11% |  |  |  |  |
| Cc1cccc2c(=O)n(-c3ccc(F)cc3)cnc12 | > 60% | Active |  | Non-Toxic | > 80% | 100% |  |  |  | Active | Active |
| Cc1ccc(-n2cnc3c(C)cccc3c2=O)cc1 | > 50% | Active | Active | Non-Toxic | > 50% |  |  |  |  | Active | Active |
| N=C(NCCCCCCNC(=N)NC(=N)Nc1ccc(Cl)cc1)NC(=N)Nc1ccc(Cl)cc1 |  | Active |  |  |  |  |  |  |  |  |  |
| Cc1cccc2c(=O)n(-c3cccc(Cl)c3)cnc12 | > 50% | Active | Active | Non-Toxic | > 50% |  |  |  |  |  |  |
